Reference: ChEMBL document CHEMBL1122347, “synthesis and antihypertensive activity of 2-sulfonamido- and 2-sulfamido-1,3,4,6,7,11b alpha-hexahydro-2H-benzo[a]quinolizines” (1983)
Active and inactive are the calls of the source. No cut-off for these calls is given here.

Experiments:
Rattus norvegicus [1] = test: Antihypertensive activity in DOCA/saline rat dosed at 50 mg/kg, po expressed as percent fall in blood pressure after 2 h; format: functional
Procedure, shortened: (§1)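 Hypertensive rats were kept only if systolic pressure was at least 155 mmHg, in groups of four. They were dosed orally in 0.5% (hydroxypropyl)methylcellulose/0.9% saline vehicle (10 mL/kg), with a vehicle-alone control. Systolic pressure was measured by tail-cuff with a pneumatic pulse transducer in 37 °C housing before dosing and at 2, 6 and 24 h. Heart rate was taken from pulse traces. Means ± SE; ANOVA against control, p > 0.05 nonsignificant.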

Rattus norvegicus [2] = test: Antihypertensive activity in DOCA/saline rat dosed at 50 mg/kg, po expressed as percent fall in blood pressure after 6 h; NS is not significant; format: functional, organism-based; design: dose 50 mg/kg; procedure, shortened: as §1
Rattus norvegicus [3] = test: Antihypertensive activity in DOCA/saline rat dosed at 50 mg/kg, po expressed as percent rise in heart rate after 6 h; NS is not significant; format: functional, organism-based; design: dose 50 mg/kg; procedure, shortened: as §1
Rattus norvegicus [4] = test: Antihypertensive activity in DOCA/saline rat dosed at 50 mg/kg, po expressed as percent rise in heart rate after 2 h; format: functional; procedure, shortened: as §1
Rattus norvegicus [5] = test: Antihypertensive activity in DOCA/saline rat dosed at 50 mg/kg, administered perorally expressed as percent fall in blood pressure after 2 h; format: functional; conditions: route oral; procedure, shortened: as §1
Rattus norvegicus [6] = test: Antihypertensive activity in DOCA/saline rat dosed at 50 mg/kg, administered perorally expressed as percent fall in blood pressure after 6 h; NS is not significant; format: functional, organism-based; design: dose 50 mg/kg; procedure, shortened: as §1
Rattus norvegicus [7] = test: Antihypertensive activity in DOCA/saline rat dosed at 50 mg/kg, administered perorally expressed as percent rise in heart rate after 2 h; NS is not significant; format: functional, organism-based; design: dose 50 mg/kg; procedure, shortened: as §1
Rattus norvegicus [8] = test: Antihypertensive activity in DOCA/saline rat dosed at 50 mg/kg, administered perorally expressed as percent rise in heart rate after 6 h; NS is not significant; format: functional, organism-based; design: dose 50 mg/kg; procedure, shortened: as §1
Rattus norvegicus [9] = test: Antihypertensive activity in DOCA/saline rat dosed at 25 mg/kg, administered perorally expressed as percent fall in blood pressure after 6 h; NS is not significant; format: functional, organism-based; design: dose 25 mg/kg; procedure, shortened: as §1
Rattus norvegicus [10] = test: Antihypertensive activity in DOCA/saline rat dosed at 25 mg/kg, administered perorally expressed as percent fall in blood pressure after 2 h; format: functional; conditions: route oral; procedure, shortened: as §1
Rattus norvegicus [11] = test: Antihypertensive activity in DOCA/saline rat dosed at 25 mg/kg, administered perorally expressed as percent rise in heart rate after 2 h; NS is not significant; format: functional, organism-based; design: dose 25 mg/kg; procedure, shortened: as §1
Rattus norvegicus [12] = test: Antihypertensive activity in DOCA/saline rat dosed at 25 mg/kg, administered perorally expressed as percent rise in heart rate after 6 h; NS is not significant; format: functional, organism-based; design: dose 25 mg/kg; procedure, shortened: as §1
Rattus norvegicus [13] = test: Antihypertensive activity in DOCA/saline rat dosed at 50 mg/kg, administered perorally expressed as percent fall in blood pressure after 6 h; format: functional; conditions: route oral; procedure, shortened: as §1
Rattus norvegicus [14] = test: Antihypertensive activity in DOCA/saline rat dosed at 10 mg/kg, administered perorally expressed as percent fall in blood pressure after 2 h; format: functional; conditions: route oral; procedure, shortened: as §1
Rattus norvegicus [15] = test: Antihypertensive activity in DOCA/saline rat dosed at 10 mg/kg, administered perorally expressed as percent fall in blood pressure after 6 h; NS is not significant; format: functional, organism-based; design: dose 10 mg/kg; procedure, shortened: as §1
Rattus norvegicus [16] = test: Antihypertensive activity in DOCA/saline rat dosed at 25 mg/kg, administered perorally expressed as percent fall in blood pressure after 6 h; format: functional; conditions: route oral; procedure, shortened: as §1
Rattus norvegicus [17] = test: Antihypertensive activity in DOCA/saline rat dosed at 50 mg/kg, administered perorally expressed as percent rise in heart rate after 2 h; NS is not significant,; format: functional, organism-based; design: dose 50 mg/kg; procedure, shortened: as §1
Rattus norvegicus [18] = test: Antihypertensive activity in DOCA/saline rat dosed at 10mg/kg, administered perorally expressed as percent rise in heart rate after 2 h; format: functional; procedure, shortened: as §1
Rattus norvegicus [19] = test: Antihypertensive activity in DOCA/saline rat dosed at 10 mg/kg, administered perorally expressed as percent rise in heart rate after 6 h; NS is not significant; format: functional, organism-based; design: dose 10 mg/kg; procedure, shortened: as §1
Rattus norvegicus [20] = test: Antihypertensive activity in DOCA/saline rat dosed at 25 mg/kg, po administered perorally expressed as percent rise in heart rate after 2 h; NS is not significant; format: functional, organism-based; design: dose 25 mg/kg; procedure, shortened: as §1
Rattus norvegicus [21] = test: Antihypertensive activity in DOCA/saline rat dosed at 50 mg/kg, administered perorally expressed as percent fall in blood pressure after 2 h; NS is not significant; format: functional, organism-based; design: dose 50 mg/kg; procedure, shortened: as §1
Rattus norvegicus [22] = test: Antihypertensive activity in DOCA/saline rat dosed at 50 mg/kg, administered perorally expressed as percent rise in heart rate after 2 h; format: functional; conditions: route oral; procedure, shortened: as §1
Rattus norvegicus [23] = test: Antihypertensive activity in DOCA/saline rat dosed at 10 mg/kg, administered perorally expressed as percent fall in blood pressure after 2 h; NS is not significant; format: functional, organism-based; design: dose 10 mg/kg; procedure, shortened: as §1
Rattus norvegicus [24] = test: Antihypertensive activity in DOCA/saline rat dosed at 10mg/kg, administered perorally expressed as percent fall in blood pressure after 6 h; NS is not significant; format: functional, organism-based; procedure, shortened: as §1

SMILES	Decrease in blood pressure (Rattus norvegicus [5]) [%]	Decrease in blood pressure (Rattus norvegicus [6])	Rise HR (Rattus norvegicus [7])	Rise HR (Rattus norvegicus [8])	Decrease in blood pressure (Rattus norvegicus [13]) [%]	Decrease in blood pressure (Rattus norvegicus [21])	Rise HR (Rattus norvegicus [22]) [%]	other results
Cc1ccc(N(CC2=NCCN2)c2cccc(O)c2)cc1 [PHENTOLAMINE]								Decrease in blood pressure (Rattus norvegicus [1]): 36%; Decrease in blood pressure (Rattus norvegicus [2]): inactive; Rise HR (Rattus norvegicus [3]): inactive; Rise HR (Rattus norvegicus [4]): 23%
CCN(CC)S(=O)(=O)N[C@@H]1CCN2CCc3ccccc3[C@@H]2C1.Cl	29	inactive	inactive	inactive				
CCS(=O)(=O)N(C)[C@@H]1CCN2CCc3ccccc3[C@@H]2C1.Cl								Decrease in blood pressure (Rattus norvegicus [9]): inactive; Decrease in blood pressure (Rattus norvegicus [10]): 36%; Rise HR (Rattus norvegicus [11]): inactive; Rise HR (Rattus norvegicus [12]): inactive
CN(C)S(=O)(=O)N[C@@H]1CCN2CCc3ccccc3[C@@H]2C1.Cl	45		inactive	inactive	31			
CS(=O)(=O)N[C@@H]1CCN2CCc3ccccc3[C@@H]2C1.Cl	53				68			Decrease in blood pressure (Rattus norvegicus [14]): 28%; Decrease in blood pressure (Rattus norvegicus [15]): inactive; Decrease in blood pressure (Rattus norvegicus [10]): 50%; Decrease in blood pressure (Rattus norvegicus [16]): 50%; Increase in heart rate (Rattus norvegicus [17]): Not significant; Rise HR (Rattus norvegicus [18]): 39%; Rise HR (Rattus norvegicus [19]): inactive; Rise HR (Rattus norvegicus [12]): inactive; Rise HR (Rattus norvegicus [20]): inactive; Increase in heart rate (Rattus norvegicus [8]): inactive
CS(=O)(=O)N[C@@H]1CCN2CCc3ccc(Cl)cc3[C@@H]2C1		inactive	inactive	inactive		inactive		
CNS(=O)(=O)N[C@@H]1CCN2CCc3ccccc3[C@@H]2C1.Cl	35			inactive	18		23	
Cl.NS(=O)(=O)N[C@@H]1CCN2CCc3ccccc3[C@@H]2C1	48			inactive	50		24	Decrease in blood pressure (Rattus norvegicus [23]): inactive; Rise HR (Rattus norvegicus [18]): 24%; Rise HR (Rattus norvegicus [19]): inactive; Decrease in blood pressure (Rattus norvegicus [24]): inactive
Cl.O=S(=O)(N[C@@H]1CCN2CCc3ccccc3[C@@H]2C1)N1CCCC1		inactive		inactive		inactive	22	
CCS(=O)(=O)N[C@H]1CCN2CCc3ccccc3[C@@H]2C1		inactive	inactive	inactive		inactive		
